HUVEC prolif 384 = inhibitors of HUVEC proliferation, primary screen, cell-based, 384-well. viability, % at 10 µM (by protocol). AID 648, 2007. CellTiter-Glo luminescence, 72 h; active compounds read low. hit rate 1.1% among 86,000;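 active means viability at or below 30%; inactive means viability above 30%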;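 further: 100% = median luminescence of DMSO-only cell control wells on each plate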
Fibroblast inh = antiproliferative effect on LL 47 fibroblasts – human, LL 47 cells, CellTiter-Glo luminescence, primary screen. LL 47 human lung fibroblast viability, ATP luminescence; active compounds read low. viability, % at 10 µM. hit rate 1.1% among 85,000;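 active means viability at or below 50% in the single dose screen; inactive means viability above 50%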;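 further: compound exposure lasted 72 h before the ATP readout; 100% = median luminescence of untreated cell-only wells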
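Material: human lung fibroblast line LL 47, low passage; Evaluation: viability percentage against median untreated-cell control; Buffer or medium: 15% FBS in IMEM; Incubation: 72 h compound exposure at 37 °C after overnight plating; Dosing: 0.1% DMSO in all compound wells; Measured by: CellTiter-Glo luminescence.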
PTEN del growth = growth suppression of PTEN-null HCT116, primary screen, cell-based, CellTiter-Glo; AID 827, 2007; viability, % at 10 µM; HCT116 PTEN-null viability, 60 h; active compounds read low; hit rate 1.2% among 140,000;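 active means viability at or below a set limit, 4 SD under the median of all tested compounds, cut at about 3.7% in these data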;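 further: PTEN knockout HCT116 line with beta catenin targeted HCT116 as companion control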
Pyk2 oligo antag = antagonists of Pyk2 self-association, primary screen, Q293 cells, FERM NanoBiT luminescence, HTS | hit rate 0.83% among 99,000 | z-score (the deposit names both 25 µM and 10 µM) | AID 1347419, 2020 | active compounds read low;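 active means Z-score of -3 or lower, scaled per plate to the spread of control and sample wells; inactive means z-score above -3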;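 further: negative z-score means lost luminescence so less FERM oligomerization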
Target sequence (Q14289 whole entry, looked up): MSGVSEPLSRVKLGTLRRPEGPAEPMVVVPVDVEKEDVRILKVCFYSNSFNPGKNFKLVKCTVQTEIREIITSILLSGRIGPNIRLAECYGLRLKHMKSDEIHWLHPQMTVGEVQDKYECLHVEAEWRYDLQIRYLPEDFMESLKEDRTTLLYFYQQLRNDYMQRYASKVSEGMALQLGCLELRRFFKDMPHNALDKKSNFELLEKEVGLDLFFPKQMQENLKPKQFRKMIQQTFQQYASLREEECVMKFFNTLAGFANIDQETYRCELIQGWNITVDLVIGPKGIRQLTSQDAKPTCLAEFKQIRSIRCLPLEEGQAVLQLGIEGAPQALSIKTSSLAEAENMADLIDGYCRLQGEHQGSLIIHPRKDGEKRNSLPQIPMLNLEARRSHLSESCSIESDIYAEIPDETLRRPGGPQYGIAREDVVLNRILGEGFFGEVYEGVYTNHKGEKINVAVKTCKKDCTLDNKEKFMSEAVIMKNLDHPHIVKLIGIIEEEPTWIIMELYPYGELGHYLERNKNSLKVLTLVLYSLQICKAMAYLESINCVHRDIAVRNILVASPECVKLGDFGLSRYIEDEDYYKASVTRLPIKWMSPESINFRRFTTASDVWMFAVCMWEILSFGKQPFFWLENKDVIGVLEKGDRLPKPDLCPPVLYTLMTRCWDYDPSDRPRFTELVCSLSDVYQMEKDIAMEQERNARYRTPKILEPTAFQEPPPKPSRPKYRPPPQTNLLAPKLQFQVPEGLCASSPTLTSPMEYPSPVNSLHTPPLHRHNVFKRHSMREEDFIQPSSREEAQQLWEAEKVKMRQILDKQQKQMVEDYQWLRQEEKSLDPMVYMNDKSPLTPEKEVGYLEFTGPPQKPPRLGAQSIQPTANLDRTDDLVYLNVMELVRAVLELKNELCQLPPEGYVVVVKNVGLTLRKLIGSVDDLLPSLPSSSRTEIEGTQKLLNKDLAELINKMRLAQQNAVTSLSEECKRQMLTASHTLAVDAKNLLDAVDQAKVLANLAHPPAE
HCT116 bCat-KO = primary screen for growth suppressors in beta-catenin knockout HCT116 cells (colon tumor, human); HCT116 beta-catenin knockout viability, CellTiter-Glo, 60 h; active compounds read low; viability, % at 10 µM; hit rate 1.5% among 140,000;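 active means viability at or under a set limit, the compound median less 4 SD, cut at about 6% in these data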;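 further: 0% = Hyamine 1622 control at 20 µM and 100% = untreated cell control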
H69AR inhibit = proliferation blockers of H69AR lung cancer cells, primary screen, cell-based, human, 86K library. viability, % at 10 µM. H69AR lung tumor viability, ATP luminescence, 72 h; active compounds read low. hit rate 6% among 85,000;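 active means viability at or below 40%; inactive means viability above 40%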;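 further: multidrug resistant small cell line overexpressing MRP-1 efflux transporter; 100% = mean luminescence of untreated control wells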
* hit, by the source's call; / = not tested or not shown. Shown is part of a subset that was picked to be rich in hits.

SMILES	HUVEC prolif 384	Fibroblast inh	PTEN del growth	Pyk2 oligo antag	HCT116 bCat-KO	H69AR inhibit
Cc1ccccc1[C@@H]1C(C#N)=C(N)S[C@H]1C(=O)c1ccccc1	/	/	87	-1.9	82	/
CCCc1cc(=O)[nH]c(/N=C(/NC(=O)c2ccccc2)Nc2ccc3c(c2)OCCO3)n1	55	76	/	/	/	32*
COc1cc(/C=c2\s/c(=C(/C#N)C(=O)N3CCCC3)n(-c3ccccc3)c2=O)ccc1O	12*	77	28	-3*	64	10*
CC(C)(C)C(C(Oc1ccc(Cl)cc1)n1cncn1)n1nnnc1C(c1cccc(Cl)c1)N1CCCCC1 (stereo not given)	55	96	15	/	5.7*	12*
c1ccc(C2C3=C(Nc4ncnn42)c2ccccc2CCC3)cc1 (stereo not given)	95	89	91	-0.67	94	78
C=CCn1c(=O)c2ccccc2n2c(SCc3nnc(-c4ccccc4Br)o3)nnc12	98	87	93	-0.14	91	65
Cc1c(Cl)ccc2c1NC(=O)[C@]21N[C@@H](Cc2ccccc2)[C@H]2C(=O)N(c3ccc(F)cc3)C(=O)[C@H]21	67	89	43	-0.24	52	19*
CN1CCN(CCCC(=O)c2ccc(C3CCCC3)cc2)CC1	/	/	63	/	50	/
CC(C)C(=O)N/N=C/c1ccc(OCc2ccccc2)cc1	/	/	92	0.52	91	/
COc1ccccc1-n1cnc2cc(NC(=O)c3ccco3)ccc21	73	89	32	-0.82	37	22*
Cc1c(CCC(=O)O)c(=O)oc2cc3occ(-c4ccc(F)cc4)c3cc12	104	91	90	1.4	96	102
CC1CCC(NC(=O)CC(C)(C)Cc2nc3ccccc3c(=O)[nH]2)CC1 (stereo not given)	71	97	82	-0.25	78	25*
COCCCNc1ncnc2c1cnn2-c1ccc(C)cc1C	/	/	95	-0.22	98	/
O=C(COC(=O)CC1CCCC1)Nc1cc2c(cc1Cl)C(=O)c1ccccc1C2=O	32	79	79	-2	68	19*
COc1ccccc1NC(=O)c1ccc(NC(=O)CSc2nnnn2C)cc1	97	104	91	1.3	81	2.2*
O=C(Nc1nnc(C2CC2)s1)C1Cc2ccccc2CN1S(=O)(=O)c1ccccc1F (stereo not given)	67	83	17	-3.7*	20	50
CCCN1C(=O)c2ccccc2NC1c1cc(OC)c(OC)c(OC)c1 (stereo not given)	94	109	94	-0.04	91	81
CNC(=O)c1ccc(-c2sc3nc(N4CCOCC4)c4c(c3c2N)CCCC4)o1	30	96	7	0.75	14	21*
Nc1nc(Nc2cccc(F)c2)nc2ccccc12	74	/	71	-0.65	70	36*
COc1ccc(NC(=S)NC(NC(=O)c2cccc(C)c2)C(Cl)(Cl)Cl)c([N+](=O)[O-])c1 (stereo not given)	81	98	77	-0.44	85	84
CCOc1ccccc1COC(=O)c1cccc(-n2cnnn2)c1	100	100	96	-0.39	109	104
C1CCC(C(CC2CCCCN2)C2CCCCC2)CC1 (stereo not given)	1.6*	1.8*	2.2*	/	1.5*	1.3*
CC1=NNC(=O)/C1=C\c1cn(-c2ccccc2)nc1-c1ccc(Cl)cc1	/	/	1.4*	-2.4	1.4*	/
Cc1c(NC(=O)CN2CCN(C(c3ccccc3)c3ccccc3)CC2)c(=O)n(-c2ccccc2)n1C	96	105	106	-3.5*	92	62
c1ccc(-c2nc(NCC3CCCO3)c3ccccc3n2)nc1 (stereo not given)	/	/	6	-0.27	6.0*	/
SMILES	HUVEC prolif 384	Fibroblast inh	PTEN del growth	Pyk2 oligo antag	HCT116 bCat-KO	H69AR inhibit
CC1CCN(C(=O)CSCC(=O)Nc2nc(-c3cccs3)cs2)CC1	95	91	92	/	94	98
CN1C(=O)NC(c2ccccc2)C2=C1CN(c1ccc3ccccc3c1)C2=O (stereo not given)	/	/	95	-1	94	/
Brc1cc(Br)c2ncnc(N3CCCCC3)c2c1	8.9*	16*	10	-0.87	5.8*	1.7*
CN(C1=C(NC(=O)c2ccccc2)C(=O)c2ccccc2C1=O)C1CCS(=O)(=O)C1 (stereo not given)	/	/	5	/	2.7*	/
COC(=O)c1c(NC(=O)CN2CCC3(O)CCCCC3C2c2cc(OC)ccc2OC)sc(C)c1C (stereo not given)	/	/	36	/	35	/
Cc1cc(C2=CC(C)(c3cc(C)oc3C)Nc3nc(C(F)(F)F)nn32)c(C)o1 (stereo not given)	67	80	83	/	80	3.2*
N#C/C(=C\c1cccc(Oc2ccc(C(F)(F)F)cc2[N+](=O)[O-])c1)c1nc2ccccc2[nH]1	/	/	88	-0.23	85	/
O=c1[nH]c(/C(Cl)=C/c2cccc(C(F)(F)F)c2)nc2cc(Cl)ccc12	/	/	79	/	84	/
CCOc1ccc(CCNC(=O)c2cc3ccccn3n2)cc1OCC	112	91	90	/	85	99
COc1cccc(N/C(SC)=C(/C#N)C(N)=O)c1	80	95	86	0.52	76	28*
O=C(CCSc1nc(-c2ccc3c(c2)OCO3)cc(C(F)(F)F)n1)NCc1ccco1	96	100	58	/	87	33*
CC1(C)CCCN(C(=O)c2coc(=O)c(Br)c2)C1	86	98	74	-0.28	90	7.0*
O=C(/C=C/c1ccc(Br)cc1)c1ccco1	/	/	0.8*	/	1.0*	/
O=C(Nc1nc2ccc(S(=O)(=O)N3CCCC3)cc2s1)c1ccco1	/	/	106	/	105	/
Cc1cccc(C=Nc2ccccc2C(N)=O)c1	63	58	24	0.09	22	23*
O=C1CC(c2ccccc2)CC2=C1C(c1ccccn1)Nc1ccccc1N2 (stereo not given)	96	102	98	-1.3	104	94
Cc1nc(-c2ccc(O)c(O)c2)cs1	69	74	10	-0.22	10	45
Cn1c(C(=O)NCCCN2CCc3ccccc3C2)cc2c(=O)n(C)c3ccccc3c21	52	67	53	/	46	35*
Oc1ccc(Br)cc1-c1nc2cnccn2c1NC1CCCC1	80	75	1.9*	-0.48	1.3*	47
CCOC(=O)c1nnn(-c2nonc2N)c1COc1cc(C)c(Cl)c(C)c1	99	102	/	0.01	/	24*
CCNC(=S)Nc1nc2c(cc1C(=O)OCC)CCCC2	/	/	84	/	88	/

Bioassay records deposited in PubChem by several laboratories.
